What is called IC50 is the concentration at which inhibition is half-maximal. Higher therefore signals weaker potency.

One experiment relates to Plasmodium falciparum. The experiment is described as follows: Parasite growth inhibition against Plasmodium falciparum FCM29. The class given is functional, organism-based.
Conditions: not given
Put shortly: (§1)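 Asynchronous cultures of each strain on human erythrocytes (0.5% parasitemia, 1% final hematocrit) were exposed to serially diluted drug for 24 h at 37 °C. Then 0.5 µCi [3H]hypoxanthine per well was added for 24 h. Incorporation was compared with a drug-free control on the same plate. IC50 was taken from the concentration-response curve as the mean of several independent experiments. DMSO was at most 0.1%.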
`COc1ccc2nc3cc(Cl)ccc3c(NCCCN(CCCNc3c4ccc(Cl)cc4nc4ccc(OC)cc34)C(=O)C(C)NC(=O)OC(C)(C)C)c2c1` (stereo not drawn) came in with an IC50 of 11 nM.

In the next experiment the test system is Plasmodium falciparum. The experiment is described as follows: Parasite growth inhibition against Plasmodium falciparum W2. The class given is functional, organism-based.
Conditions: not given
The method in brief: as §1
Turning to `COc1ccc2nc3cc(Cl)ccc3c(NCCCN(CCCNc3c4ccc(Cl)cc4nc4ccc(OC)cc34)C(=O)C(C)NC(=O)OC(C)(C)C)c2c1` (stereo not drawn), the concentration for half-maximal inhibition (IC50) came to 10 nM.

A further experiment relates to Trypanosoma brucei. The experiment is described as follows: Percentage of activity against Trypanosoma brucei at 6.25 uM. Type of experiment: functional.
Conditions: not given
The method in brief:
(§2)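 Bloodstream-form T. brucei in HMI-9 medium, 10 000 parasites/well, exposed to 12.5, 6.25, 3.13 and 1.56 µM drug for 4 days. Read-out is % inhibition of parasite multiplication. Macrophage toxicity judged on mouse primary peritoneal macrophages.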
As for `COc1ccc2nc3cc(Cl)ccc3c(NCCCN(CCCNc3c4ccc(Cl)cc4nc4ccc(OC)cc34)C(=O)C(C)NC(=O)OC(C)(C)C)c2c1` (stereo not drawn), the “Inhibition of parasite multiplication” value was found to be 100%.

The subject of a further experiment is Leishmania infantum. The experiment is described as follows: Percentage of activity against Leishmania infantum 6.25 uM. Type of experiment: functional.
Conditions: not given
Put shortly:
(§3)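 Starch-stimulated mouse peritoneal macrophages, 30 000/well, infected after 24 h with spleen-derived L. infantum amastigotes (10:1) together with 2-fold drug dilutions (12.5–1.56 µM). Incubated 7 days at 37 °C, 5% CO2. Wright-stained slides scored microscopically as % reduction of total parasite load or of infected macrophages. Uninfected treated cultures judged microscopically for macrophage toxicity.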
For the molecule `COc1ccc2nc3cc(Cl)ccc3c(NCCCN(CCCNc3c4ccc(Cl)cc4nc4ccc(OC)cc34)C(=O)C(C)NC(=O)OC(C)(C)C)c2c1` (stereo not drawn), the “Antileishmanial activity (% reduction of parasite load)” value is listed as 95%.

A further experiment deals with Trypanosoma cruzi. Kind of experiment: Percentage of activity against Trypanosoma cruzi at 12.5 uM; Toxic upon mouse primary peritoneal macrophages. The class given is functional, organism-based.
Conditions: not given
The method in brief:
(§4)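 Mouse peritoneal macrophages, 30 000/well, infected after 24 h with about 100 000 T. cruzi trypomastigotes per well plus 2-fold drug dilutions (12.5–1.56 µM). Incubated 4 days at 37 °C, 5% CO2. Methanol-fixed, Giemsa-stained and scored microscopically as % reduction of total parasite load (free trypomastigotes plus intracellular amastigotes) versus untreated controls.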
Turning to `COc1ccc2nc3cc(Cl)ccc3c(NCCCN(CCCNc3c4ccc(Cl)cc4nc4ccc(OC)cc34)C(=O)C(C)NC(=O)OC(C)(C)C)c2c1` (stereo not drawn), the Cytotoxicity result was “Toxic”.

A further experiment concerns Trypanosoma brucei. Kind of experiment: Percentage of activity against Trypanosoma brucei at 3.13 uM. Type of experiment: functional.
Conditions: not given
The method in brief:
as §2
As to `COc1ccc2nc3cc(Cl)ccc3c(NCCCN(CCCNc3c4ccc(Cl)cc4nc4ccc(OC)cc34)C(=O)C(C)NC(=O)OC(C)(C)C)c2c1` (stereo not drawn), the Parasite growth inhibition stood at 100%.

The test system of another experiment is Trypanosoma cruzi. Kind of experiment: Percentage of activity against Trypanosoma cruzi at 1.56 uM. Type of experiment: functional.
Conditions: not given
The method in brief:
as §4
Take `COc1ccc2nc3cc(Cl)ccc3c(NCCCN(CCCNc3c4ccc(Cl)cc4nc4ccc(OC)cc34)C(=O)C(C)NC(=O)OC(C)(C)C)c2c1` (stereo not drawn): the Parasite load reduction stood at 0%.

The next experiment deals with Plasmodium falciparum. The experiment is described as follows: Parasite growth inhibition against Plasmodium falciparum K1. Type of experiment: functional, organism-based.
Conditions: not given
Put shortly: as §1
Turning to `COc1ccc2nc3cc(Cl)ccc3c(NCCCN(CCCNc3c4ccc(Cl)cc4nc4ccc(OC)cc34)C(=O)C(C)NC(=O)OC(C)(C)C)c2c1` (stereo not drawn), half-maximal inhibition (IC50) was put at 12 nM.

Another experiment concerns Leishmania infantum. The experiment is described as follows: Percentage of activity against Leishmania infantum at 3.13 uM. Type of experiment: functional.
Conditions: not given
Put shortly:
as §3
Consider `COc1ccc2nc3cc(Cl)ccc3c(NCCCN(CCCNc3c4ccc(Cl)cc4nc4ccc(OC)cc34)C(=O)C(C)NC(=O)OC(C)(C)C)c2c1` (stereo not drawn), for which the “Percent antileishmanial activity (reduction of parasite load)” value stood at 60%.

A further experiment relates to Leishmania infantum. Kind of experiment: Percentage of activity against Leishmania infantum at 12.5 uM Concentration; Toxic upon mouse primary peritoneal macrophages. Type of experiment: functional, organism-based.
Conditions: not given
Put shortly:
as §3
`COc1ccc2nc3cc(Cl)ccc3c(NCCCN(CCCNc3c4ccc(Cl)cc4nc4ccc(OC)cc34)C(=O)C(C)NC(=O)OC(C)(C)C)c2c1` (stereo not drawn): the Cytotoxicity entry is “Toxic”.

A further experiment deals with Trypanosoma cruzi. The experiment is described as follows: Percentage of activity against Trypanosoma cruzi at 3.13 uM. Type of experiment: functional.
Conditions: not given
The method in brief: as §4
Take `COc1ccc2nc3cc(Cl)ccc3c(NCCCN(CCCNc3c4ccc(Cl)cc4nc4ccc(OC)cc34)C(=O)C(C)NC(=O)OC(C)(C)C)c2c1` (stereo not drawn): the “Reduction of T. cruzi parasite load” value stood at 40%.

The subject of another experiment is MRC5. The experiment is described as follows: Cytotoxicity on MRC-5 cells at 6.25 uM. The note with it: Homo sapiens. The class given is functional. Put shortly: (§5)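 MRC-5 human diploid embryonic lung cells seeded at 5 000/well, washed after 24 h, then given 2-fold drug dilutions (25, 12.5, 6.25, 3.13 µM) in RPMI + 5% FCS, final DMSO below 0.5%. Incubated 7 days at 37 °C, 5% CO2. MTT colorimetric read-out, scored as % reduction of absorbance at 540 nm versus untreated controls.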
As for `COc1ccc2nc3cc(Cl)ccc3c(NCCCN(CCCNc3c4ccc(Cl)cc4nc4ccc(OC)cc34)C(=O)C(C)NC(=O)OC(C)(C)C)c2c1` (stereo not drawn), the cytotoxicity at 6.25 µM worked out at 100%.

The subject of the next experiment is MRC5. Kind of experiment: Cytotoxicity on MRC-5 cells at 25 uM. The class given is functional. Conditions: Homo sapiens. Put shortly: as §5
`COc1ccc2nc3cc(Cl)ccc3c(NCCCN(CCCNc3c4ccc(Cl)cc4nc4ccc(OC)cc34)C(=O)C(C)NC(=O)OC(C)(C)C)c2c1` (stereo not drawn) had a cytotoxicity at 25 µM of 100%.

Another experiment deals with Plasmodium falciparum. Kind of experiment: Parasite growth inhibition against Plasmodium falciparum GP1. The class given is functional, organism-based.
Conditions: not given
Put shortly:
as §1
Molecule `COc1ccc2nc3cc(Cl)ccc3c(NCCCN(CCCNc3c4ccc(Cl)cc4nc4ccc(OC)cc34)C(=O)C(C)NC(=O)OC(C)(C)C)c2c1` (stereo not drawn) displayed an IC50 of 35 nM.

The subject of the next experiment is Leishmania infantum. Kind of experiment: Percentage of activity against Leishmania infantum at 1.56 uM. The class given is functional.
Conditions: not given
Put shortly:
as §3
`COc1ccc2nc3cc(Cl)ccc3c(NCCCN(CCCNc3c4ccc(Cl)cc4nc4ccc(OC)cc34)C(=O)C(C)NC(=O)OC(C)(C)C)c2c1` (stereo not drawn): the “Antileishmanial activity (% reduction of parasite load)” value is 40%.

In the next experiment the test system is MRC5. Kind of experiment: Cytotoxicity on MRC-5 cells at 3.13 uM. The class given is functional. Conditions: Homo sapiens. The method in brief:
as §5
As for `COc1ccc2nc3cc(Cl)ccc3c(NCCCN(CCCNc3c4ccc(Cl)cc4nc4ccc(OC)cc34)C(=O)C(C)NC(=O)OC(C)(C)C)c2c1` (stereo not drawn), the cytotoxicity at 3.13 µM stood at 0%.

Another experiment relates to Plasmodium falciparum. Kind of experiment: In vitro sensitivity for Plasmodium falciparum FcB1R. Type of experiment: functional, organism-based.
Conditions: not given
Put shortly: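 Asynchronous P. falciparum cultures in human erythrocytes (0.5% parasitemia, 1% haematocrit) exposed to serially diluted drug for 24 h at 37 °C. [3H]hypoxanthine (0.5 µCi/well) then added for a further 24 h. Uptake compared with drug-free controls on the same plate. IC50 taken from the concentration–response curve, averaged over independent experiments. DMSO ≤0.1%.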
For `COc1ccc2nc3cc(Cl)ccc3c(NCCCN(CCCNc3c4ccc(Cl)cc4nc4ccc(OC)cc34)C(=O)C(C)NC(=O)OC(C)(C)C)c2c1` (stereo not drawn), the IC50 was 31 nM.

The next experiment has as its system Trypanosoma brucei. The experiment is described as follows: Percentage of activity against Trypanosoma brucei at 1.56 uM. The class given is functional.
Conditions: not given
Put shortly: as §2
For the molecule `COc1ccc2nc3cc(Cl)ccc3c(NCCCN(CCCNc3c4ccc(Cl)cc4nc4ccc(OC)cc34)C(=O)C(C)NC(=O)OC(C)(C)C)c2c1` (stereo not drawn), the “Percent inhibition of parasite multiplication” value was 100%.

The test system of the next experiment is Trypanosoma brucei. Kind of experiment: Percentage of activity against Trypanosoma brucei at 12.5 uM. The class given is functional.
Conditions: not given
The method in brief: as §2
As to `COc1ccc2nc3cc(Cl)ccc3c(NCCCN(CCCNc3c4ccc(Cl)cc4nc4ccc(OC)cc34)C(=O)C(C)NC(=O)OC(C)(C)C)c2c1` (stereo not drawn), the “Inhibition of parasite multiplication” value is on record as 100%.

The subject of another experiment is Plasmodium falciparum. The experiment is described as follows: Parasite growth inhibition against Plasmodium falciparum F32A. Type of experiment: functional, organism-based.
Conditions: not given
Put shortly: as §1
In turn, `COc1ccc2nc3cc(Cl)ccc3c(NCCCN(CCCNc3c4ccc(Cl)cc4nc4ccc(OC)cc34)C(=O)C(C)NC(=O)OC(C)(C)C)c2c1` (stereo not drawn) registered an IC50 of 66 nM.

Another experiment has as its system MRC5. Kind of experiment: Cytotoxicity on MRC-5 cells at 12.5 uM. Type of experiment: functional. Conditions: Homo sapiens. Put shortly:
as §5
`COc1ccc2nc3cc(Cl)ccc3c(NCCCN(CCCNc3c4ccc(Cl)cc4nc4ccc(OC)cc34)C(=O)C(C)NC(=O)OC(C)(C)C)c2c1` (stereo not drawn) gave a cytotoxicity at 12.5 µM of 100%.

The next experiment relates to Trypanosoma cruzi. Kind of experiment: Percentage of activity against Trypanosoma cruzi at 6.25 uM Concentration. Type of experiment: functional.
Conditions: not given
Put shortly:
as §4
Take `COc1ccc2nc3cc(Cl)ccc3c(NCCCN(CCCNc3c4ccc(Cl)cc4nc4ccc(OC)cc34)C(=O)C(C)NC(=O)OC(C)(C)C)c2c1` (stereo not drawn): the “Reduction of T. cruzi parasite load” value came out at 90%.

A further experiment relates to Plasmodium falciparum. Kind of experiment: Growth inhibition of chloroquine-sensitive Plasmodium falciparum 3D7.
Conditions: not given
Take `COc1ccc2nc3cc(Cl)ccc3c(NCCCN(CCCNc3c4ccc(Cl)cc4nc4ccc(OC)cc34)C(=O)C(C)NC(=O)OC(C)(C)C)c2c1` (stereo not drawn): the IC50 came to 22 nM.

Source of the values: ChEMBL document CHEMBL1133105, “Antimalarial, antitrypanosomal, and antileishmanial activities and cytotoxicity of bis(9-amino-6-chloro-2-methoxyacridines): influence of the linker” (J Med Chem, 2000).
